According to ChEMBL document CHEMBL4184124, “Progress in antischistosomal N,N'-diaryl urea SAR” (Bioorg Med Chem Lett, 2018):
≈ marks a conversion by molar mass, not a printed value. Calls of active or inactive are those of the source. The calls are words filed in the database; no cut-off is given here.

tested on: not listed separately; assay: Cytotoxicity against human HC04 cells; assay type: cell-based; conditions: not given

SMILES	IC50 [µM]
O=C(Nc1ccc2c(c1)OC(F)(F)O2)Nc1ccc(F)c(C(F)(F)F)c1	> 100
O=C(Nc1ccnc(C(F)(F)F)c1)Nc1ccc(F)c(C(F)(F)F)c1	> 100
O=C(Nc1ccc2c(c1)OC(F)(F)O2)Nc1ccc2c(c1)OC(F)(F)O2	> 100
O=C(Nc1ccc(F)c(C(F)(F)F)c1)Nc1ccc(F)c(C(F)(F)F)c1	> 100
O=C(Nc1ccnc(C(F)(F)F)c1)Nc1ccc2c(c1)OC(F)(F)O2	> 100

tested on: Schistosoma mansoni; assay: Antischistosomal activity against newly transformed stage of Schistosoma mansoni assessed as parasite death at 10 uM; assay type: functional, organism-based; conditions: not given
How it was run: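 Newly transformed schistosomula exposed at 10 µM as a screen for killing; active compounds then titrated to give IC50.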

SMILES	Activity
O=C(Nc1ccc2c(c1)OC(F)(F)O2)Nc1ccc(F)c(C(F)(F)F)c1	Active
O=C(Nc1ccnc(C(F)(F)F)c1)Nc1ccc(F)c(C(F)(F)F)c1	Active
O=C(Nc1ccc2c(c1)OC(F)(F)O2)Nc1ccc2c(c1)OC(F)(F)O2	Active
O=C(Nc1ccc(F)c(C(F)(F)F)c1)Nc1ccc(F)c(C(F)(F)F)c1	Active
O=C(Nc1ccnc(C(F)(F)F)c1)Nc1ccc2c(c1)OC(F)(F)O2	Active

tested on: Schistosoma mansoni; assay: Antischistosomal activity against Schistosoma mansoni cercariae infected in NMRI mouse assessed as reduction in worm burden at 80 mg/kg, po administered as four consecutive dose via gavage measured after 21 days relative to control; assay type: functional; parameters: scale not given: the % may be the effect or the level left; conditions: not given
How it was run: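 Infected mice given four consecutive 80 mg/kg oral doses; efficacy read as worm burden reduction (%).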

SMILES	Activity [%]
O=C(Nc1ccnc(C(F)(F)F)c1)Nc1ccc(F)c(C(F)(F)F)c1	53

tested on: not listed separately; assay: Tmax in Swiss mouse at 100 mg/kg, po administered as single dose via gavage by LC-MS analysis; assay type: ADME, organism-based; conditions: in vivo
How it was run: (§1)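 Single 100 mg/kg oral dose given to non-infected male Swiss outbred mice; plasma sampled over 48 h post-dose; n=2 mice per time point, mean values. AUC taken to last measured concentration.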

SMILES	Tmax [h]
O=C(Nc1ccnc(C(F)(F)F)c1)Nc1ccc(F)c(C(F)(F)F)c1	7.5
O=C(Nc1ccc(F)c(C(F)(F)F)c1)Nc1ccc(F)c(C(F)(F)F)c1	4

tested on: U2OS; assay: Cytotoxicity against human U2OS cells; assay type: cell-based; conditions: not given

SMILES	IC50 [µM]
O=C(Nc1ccc2c(c1)OC(F)(F)O2)Nc1ccc(F)c(C(F)(F)F)c1	> 100
O=C(Nc1ccnc(C(F)(F)F)c1)Nc1ccc(F)c(C(F)(F)F)c1	> 100
O=C(Nc1ccc2c(c1)OC(F)(F)O2)Nc1ccc2c(c1)OC(F)(F)O2	> 100
O=C(Nc1ccc(F)c(C(F)(F)F)c1)Nc1ccc(F)c(C(F)(F)F)c1	> 100
O=C(Nc1ccnc(C(F)(F)F)c1)Nc1ccc2c(c1)OC(F)(F)O2	> 100

tested on: Schistosoma mansoni; assay: Antischistosomal activity against newly transformed stage of Schistosoma mansoni measured after 72 hrs by microscopic analysis; assay type: functional, organism-based; conditions: not given
How it was run: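 Newly transformed schistosomula were first screened at 10 µM; compounds that killed them were then run as a concentration titration to derive IC50 values.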

SMILES	IC50 [µM]
O=C(Nc1ccc2c(c1)OC(F)(F)O2)Nc1ccc(F)c(C(F)(F)F)c1	0.21
O=C(Nc1ccnc(C(F)(F)F)c1)Nc1ccc(F)c(C(F)(F)F)c1	0.74
O=C(Nc1ccc2c(c1)OC(F)(F)O2)Nc1ccc2c(c1)OC(F)(F)O2	0.26
O=C(Nc1ccc(F)c(C(F)(F)F)c1)Nc1ccc(F)c(C(F)(F)F)c1	0.15
O=C(Nc1ccnc(C(F)(F)F)c1)Nc1ccc2c(c1)OC(F)(F)O2	1.3

tested on: not listed separately; assay: Intrinsic clearance in human liver microsomes assessed per mg protein after 60 mins in presence of NADPH generating system; assay type: ADME, microsome; conditions: 1 h

SMILES	CLH [µL/min/mg]
O=C(Nc1ccc2c(c1)OC(F)(F)O2)Nc1ccc(F)c(C(F)(F)F)c1	< 7
O=C(Nc1ccnc(C(F)(F)F)c1)Nc1ccc(F)c(C(F)(F)F)c1	< 7
O=C(Nc1ccc2c(c1)OC(F)(F)O2)Nc1ccc2c(c1)OC(F)(F)O2	< 7
O=C(Nc1ccc(F)c(C(F)(F)F)c1)Nc1ccc(F)c(C(F)(F)F)c1	10
O=C(Nc1ccnc(C(F)(F)F)c1)Nc1ccc2c(c1)OC(F)(F)O2	< 7

tested on: HEK293; assay: Cytotoxicity against HEK293 cells; assay type: cell-based; conditions: Homo sapiens

SMILES	IC50 [µM]
O=C(Nc1ccc2c(c1)OC(F)(F)O2)Nc1ccc(F)c(C(F)(F)F)c1	> 100
O=C(Nc1ccnc(C(F)(F)F)c1)Nc1ccc(F)c(C(F)(F)F)c1	> 100
O=C(Nc1ccc2c(c1)OC(F)(F)O2)Nc1ccc2c(c1)OC(F)(F)O2	> 100
O=C(Nc1ccc(F)c(C(F)(F)F)c1)Nc1ccc(F)c(C(F)(F)F)c1	> 100
O=C(Nc1ccnc(C(F)(F)F)c1)Nc1ccc2c(c1)OC(F)(F)O2	> 100

tested on: not listed separately; assay: Drug uptake in Swiss mouse plasma at 100 mg/kg, po administered as single dose via gavage measured after 2 hrs by LC-MS analysis; assay type: ADME, organism-based; conditions: in vivo; how it was run: as §1

SMILES	Drug uptake
O=C(Nc1ccc(F)c(C(F)(F)F)c1)Nc1ccc(F)c(C(F)(F)F)c1	Active

tested on: not listed separately; assay: Intrinsic clearance in mouse liver microsomes assessed per mg protein after 60 mins in presence of NADPH generating system; assay type: ADME, microsome; conditions: 1 h

SMILES	CLH [µL/min/mg]
O=C(Nc1ccc2c(c1)OC(F)(F)O2)Nc1ccc(F)c(C(F)(F)F)c1	< 7
O=C(Nc1ccnc(C(F)(F)F)c1)Nc1ccc(F)c(C(F)(F)F)c1	< 7
O=C(Nc1ccc2c(c1)OC(F)(F)O2)Nc1ccc2c(c1)OC(F)(F)O2	12
O=C(Nc1ccc(F)c(C(F)(F)F)c1)Nc1ccc(F)c(C(F)(F)F)c1	7
O=C(Nc1ccnc(C(F)(F)F)c1)Nc1ccc2c(c1)OC(F)(F)O2	16

tested on: Schistosoma mansoni; assay: Antischistosomal activity against adult stage of Schistosoma mansoni measured after 72 hrs by microscopic analysis; assay type: functional, organism-based; conditions: not given

SMILES	IC50 [µM]
O=C(Nc1ccc2c(c1)OC(F)(F)O2)Nc1ccc(F)c(C(F)(F)F)c1	0.49
O=C(Nc1ccnc(C(F)(F)F)c1)Nc1ccc(F)c(C(F)(F)F)c1	0.66
O=C(Nc1ccc2c(c1)OC(F)(F)O2)Nc1ccc2c(c1)OC(F)(F)O2	0.49
O=C(Nc1ccc(F)c(C(F)(F)F)c1)Nc1ccc(F)c(C(F)(F)F)c1	0.19
O=C(Nc1ccnc(C(F)(F)F)c1)Nc1ccc2c(c1)OC(F)(F)O2	0.75

tested on: HFF; assay: Cytotoxicity against HFF; assay type: cell-based; conditions: Homo sapiens

SMILES	IC50 [µM]
O=C(Nc1ccc2c(c1)OC(F)(F)O2)Nc1ccc(F)c(C(F)(F)F)c1	67
O=C(Nc1ccnc(C(F)(F)F)c1)Nc1ccc(F)c(C(F)(F)F)c1	71
O=C(Nc1ccc2c(c1)OC(F)(F)O2)Nc1ccc2c(c1)OC(F)(F)O2	79
O=C(Nc1ccc(F)c(C(F)(F)F)c1)Nc1ccc(F)c(C(F)(F)F)c1	57
O=C(Nc1ccnc(C(F)(F)F)c1)Nc1ccc2c(c1)OC(F)(F)O2	80

tested on: not listed separately; assay: Half-life in Swiss mouse at 100 mg/kg, po administered as single dose via gavage by LC-MS analysis; assay type: ADME, organism-based; conditions: in vivo; how it was run: as §1

SMILES	half-life [h]
O=C(Nc1ccnc(C(F)(F)F)c1)Nc1ccc(F)c(C(F)(F)F)c1	18
O=C(Nc1ccc2c(c1)OC(F)(F)O2)Nc1ccc2c(c1)OC(F)(F)O2	13
O=C(Nc1ccc(F)c(C(F)(F)F)c1)Nc1ccc(F)c(C(F)(F)F)c1	11

tested on: not listed separately; assay: Plasma concentration in Swiss mouse at 100 mg/kg, po administered as single dose via gavage measured up to 48 hrs by LC-MS analysis; assay type: ADME, organism-based; conditions: not given; how it was run: as §1

SMILES	concentration at 48 h [µM]
O=C(Nc1ccc2c(c1)OC(F)(F)O2)Nc1ccc(F)c(C(F)(F)F)c1	> 5
O=C(Nc1ccc2c(c1)OC(F)(F)O2)Nc1ccc2c(c1)OC(F)(F)O2	> 5
O=C(Nc1ccc(F)c(C(F)(F)F)c1)Nc1ccc(F)c(C(F)(F)F)c1	> 1
O=C(Nc1ccnc(C(F)(F)F)c1)Nc1ccc2c(c1)OC(F)(F)O2	> 5

tested on: not listed separately; assay: Kinetic solubility of the compound in 0.01M HCl at pH 2 by nephelometric method; assay type: physicochemical; conditions: read-out: Kinetic_solubility
How it was run: (§2)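 DMSO stocks spiked into pH 6.5 phosphate buffer or 0.01 M HCl (approx. pH 2.0); nephelometry gave a solubility concentration range.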

SMILES	solubility kinetic [µg/mL]
O=C(Nc1ccc2c(c1)OC(F)(F)O2)Nc1ccc(F)c(C(F)(F)F)c1	< 1.6
O=C(Nc1ccnc(C(F)(F)F)c1)Nc1ccc(F)c(C(F)(F)F)c1	3.1 to 6.3 (≈ 8.44 to 17.2 µM)
O=C(Nc1ccc2c(c1)OC(F)(F)O2)Nc1ccc2c(c1)OC(F)(F)O2	< 1.6
O=C(Nc1ccc(F)c(C(F)(F)F)c1)Nc1ccc(F)c(C(F)(F)F)c1	< 1.6
O=C(Nc1ccnc(C(F)(F)F)c1)Nc1ccc2c(c1)OC(F)(F)O2	3.1 to 6.3 (≈ 8.58 to 17.4 µM)

tested on: not listed separately; assay: Drug uptake in Swiss mouse plasma at 100 mg/kg, po administered as single dose via gavage measured after 4 to 48 hrs by LC-MS analysis; assay type: ADME, organism-based; conditions: in vivo; how it was run: as §1

SMILES	Drug uptake
O=C(Nc1ccnc(C(F)(F)F)c1)Nc1ccc(F)c(C(F)(F)F)c1	Active

tested on: not listed separately; assay: AUC (0 to last) in Swiss mouse at 100 mg/kg, po administered as single dose via gavage by LC-MS analysis; assay type: ADME, organism-based; parameters: dose 100 mg/kg, time 0 - last, route oral; conditions: in vivo; how it was run: as §1

SMILES	AUC(0-t) [µM·h]
O=C(Nc1ccc2c(c1)OC(F)(F)O2)Nc1ccc(F)c(C(F)(F)F)c1	989
O=C(Nc1ccnc(C(F)(F)F)c1)Nc1ccc(F)c(C(F)(F)F)c1	1490
O=C(Nc1ccc2c(c1)OC(F)(F)O2)Nc1ccc2c(c1)OC(F)(F)O2	679
O=C(Nc1ccc(F)c(C(F)(F)F)c1)Nc1ccc(F)c(C(F)(F)F)c1	394
O=C(Nc1ccnc(C(F)(F)F)c1)Nc1ccc2c(c1)OC(F)(F)O2	2270

tested on: not listed separately; assay: Kinetic solubility of the compound in phosphate buffer at pH 6.5 by nephelometric method; assay type: physicochemical; conditions: read-out: Kinetic_solubility; how it was run: as §2

SMILES	solubility kinetic [µg/mL]
O=C(Nc1ccc2c(c1)OC(F)(F)O2)Nc1ccc(F)c(C(F)(F)F)c1	< 1.6
O=C(Nc1ccnc(C(F)(F)F)c1)Nc1ccc(F)c(C(F)(F)F)c1	3.1 to 6.3 (≈ 8.44 to 17.2 µM)
O=C(Nc1ccc2c(c1)OC(F)(F)O2)Nc1ccc2c(c1)OC(F)(F)O2	< 1.6
O=C(Nc1ccnc(C(F)(F)F)c1)Nc1ccc2c(c1)OC(F)(F)O2	3.1 to 6.3 (≈ 8.58 to 17.4 µM)

tested on: not listed separately; assay: Cmax in Swiss mouse at 100 mg/kg, po administered as single dose via gavage by LC-MS analysis; assay type: ADME, organism-based; parameters: dose 100 mg/kg, route oral; conditions: in vivo; how it was run: as §1

SMILES	Cmax [µM]
O=C(Nc1ccc2c(c1)OC(F)(F)O2)Nc1ccc(F)c(C(F)(F)F)c1	27
O=C(Nc1ccnc(C(F)(F)F)c1)Nc1ccc(F)c(C(F)(F)F)c1	56
O=C(Nc1ccc2c(c1)OC(F)(F)O2)Nc1ccc2c(c1)OC(F)(F)O2	25
O=C(Nc1ccc(F)c(C(F)(F)F)c1)Nc1ccc(F)c(C(F)(F)F)c1	31
O=C(Nc1ccnc(C(F)(F)F)c1)Nc1ccc2c(c1)OC(F)(F)O2	55

tested on: Schistosoma mansoni; assay: Antischistosomal activity against Schistosoma mansoni cercariae infected in NMRI mouse assessed as reduction in worm burden at 100 mg/kg, po administered as single dose via gavage measured after 21 days relative to control; assay type: functional; parameters: scale not given: the % may be the effect or the level left; conditions: not given
How it was run: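 Infected mice given a single 100 mg/kg oral dose; efficacy read as worm burden reduction (%).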

SMILES	Activity [%]
O=C(Nc1ccc2c(c1)OC(F)(F)O2)Nc1ccc(F)c(C(F)(F)F)c1	0
O=C(Nc1ccnc(C(F)(F)F)c1)Nc1ccc(F)c(C(F)(F)F)c1	50
O=C(Nc1ccc2c(c1)OC(F)(F)O2)Nc1ccc2c(c1)OC(F)(F)O2	0
O=C(Nc1ccc(F)c(C(F)(F)F)c1)Nc1ccc(F)c(C(F)(F)F)c1	40
O=C(Nc1ccnc(C(F)(F)F)c1)Nc1ccc2c(c1)OC(F)(F)O2	2.1

tested on: not listed separately; assay: Octanol-[…] partition coefficient, log D of the compound at pH 7.4 by RP-HPLC method; conditions: not given

SMILES	chromatographic logD
O=C(Nc1ccc2c(c1)OC(F)(F)O2)Nc1ccc(F)c(C(F)(F)F)c1	4.5
O=C(Nc1ccnc(C(F)(F)F)c1)Nc1ccc(F)c(C(F)(F)F)c1	3.8
O=C(Nc1ccc2c(c1)OC(F)(F)O2)Nc1ccc2c(c1)OC(F)(F)O2	4.4
O=C(Nc1ccc(F)c(C(F)(F)F)c1)Nc1ccc(F)c(C(F)(F)F)c1	4.5
O=C(Nc1ccnc(C(F)(F)F)c1)Nc1ccc2c(c1)OC(F)(F)O2	3.7
